Experimental data reported in ChEMBL document CHEMBL3045116, “Synthesis and biological evaluation of 2-(5-substituted-1-((diethylamino)methyl)-2-oxoindolin-3-ylidene)-N-substituted-hydrazinecarbothioamides” (Med Chem Res, 2013).
pEC50, pIC50: −log10 of the molar value.

Experiments:
[1] = system: Human respirovirus 3; assay: Antiviral activity against Human parainfluenza virus 3 infected African green monkey Vero cells assessed as reduction of virus-induced cytopathic effect after 3 days by colorimetric formazan-based MTS assay; assay type: functional, organism-based; conditions: Human respirovirus 3, Vero, 72 h
Summary of the method: (§1)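 Cells grown to confluency in 96-well plates ([…], Vero for lines 9–10) were infected with 100 CCID50 of virus, and serial compound dilutions were added at infection. Plates were incubated at 37 °C for 3 days, until complete CPE appeared in untreated virus controls.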

[2] = system: Human alphaherpesvirus 1; assay: Antiviral activity against acyclovir-resistant thymidine kinase negative Human herpesvirus 1 strain KOS infected human HEL cells assessed as reduction of virus-induced cytopathic effect after 3 days by colorimetric formazan-based MTS assay; assay type: functional, organism-based; conditions: Human alphaherpesvirus 1, KOS, 72 h
Summary of the method: (§2)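 Confluent cell monolayers were infected with 100 CCID50 of virus, and serial dilutions of compound were added at the time of infection.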

[3] = system: Klebsiella pneumoniae; assay: Antibacterial activity against Klebsiella pneumoniae assessed as growth inhibition at 50 ug/ml by cup-plate method (reference value: 8 to 10 mm); assay type: functional; conditions: read-out: DIZ
[4] = system: Influenza A virus; assay: Antiviral activity against Unidentified Influenza A virus (H1N1) infected MDCK cells assessed as reduction of virus-induced cytopathic effect after 3 days by colorimetric formazan-based MTS assay; assay type: functional, organism-based; conditions: 72 h; summary of the method: as §2
[5] = system: Coxsackievirus B4; assay: Antiviral activity against Human coxsackievirus B4 infected African green monkey Vero cells assessed as reduction of virus-induced cytopathic effect after 3 days by colorimetric formazan-based MTS assay; assay type: functional, organism-based; conditions: Enterovirus B, 72 h; summary of the method: as §2
[6] = system: Staphylococcus aureus; assay: Antibacterial activity against Staphylococcus aureus assessed as growth inhibition at 50 ug/ml by cup-plate method (reference value: 8 to 10 mm); assay type: functional; conditions: read-out: DIZ
[7] = system: Vesicular stomatitis virus; assay: Antiviral activity against Vesicular stomatitis virus infected human HEL cells assessed as reduction of virus-induced cytopathic effect after 3 days by colorimetric formazan-based MTS assay; assay type: functional, organism-based; conditions: 72 h; summary of the method: as §2
[8] = (§3) Cytotoxicity against Homo sapiens (human) HeLa cells assessed as change in cellular morphology; assay type: cell-based; conditions: HeLa cells
Summary of the method: (§4)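 Uninfected cells were exposed to compound in parallel with the antiviral cultures. The read-out is the minimum cytotoxic concentration that causes a microscopically detectable alteration of normal cell morphology.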

[9] = system: HeLa; assay: as §3; assay type: cell-based; conditions: hela; summary of the method: as §4
[10] = system: Human alphaherpesvirus 1; assay: Antiviral activity against Human herpesvirus 1 strain KOS infected human HEL cells assessed as reduction of virus-induced cytopathic effect after 3 days by colorimetric formazan-based MTS assay; assay type: functional, organism-based; conditions: Human alphaherpesvirus 1, KOS, 72 h; summary of the method: as §2
[11] = system: Vesicular stomatitis virus; assay: Antiviral activity against Vesicular stomatitis virus infected human HeLa cells assessed as reduction of virus-induced cytopathic effect after 3 days by colorimetric formazan-based MTS assay; assay type: functional, organism-based; conditions: 72 h; summary of the method: as §2
[12] = system: CCRF-CEM; assay: Cytotoxicity against Homo sapiens (human) CEM cells assessed as growth inhibition after 72 hr by coulter counter analysis; assay type: functional, cell-based
Summary of the method: (§5)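 Cells in growth medium were allowed to proliferate with variable compound amounts at 37 °C in a humidified CO2 atmosphere. Incubation ran 48 h for L1210, 72 h for CEM and 96 h for HeLa. Cells were then counted with a Coulter counter.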

[13] = Cytotoxicity against Chlorocebus aethiops (African green monkey) Vero cells assessed as change in cellular morphology; assay type: cell-based; conditions: chlorocebus sabaeus
[14] = Cytotoxicity against Felis catus (cat) CRFK cells assessed as change in cellular morphology; assay type: cell-based; conditions: crfk; summary of the method: as §4
[15] = system: Punta Toro virus; assay: Antiviral activity against Punta Toro virus infected in African green monkey Vero cells assessed as reduction of virus-induced cytopathic effect after 3 days by colorimetric formazan-based MTS assay; assay type: functional, organism-based; conditions: 72 h; summary of the method: as §2
[16] = system: Respiratory syncytial virus; assay: Antiviral activity against Respiratory syncytial virus infected human HeLa cells assessed as reduction of virus-induced cytopathic effect after 3 days by colorimetric formazan-based MTS assay; assay type: functional, organism-based; conditions: 72 h; summary of the method: as §2
[17] = Cytotoxicity against Homo sapiens (human) HEL cells assessed as change in cellular morphology; assay type: cell-based
[18] = system: Salmonella typhi; assay: Antibacterial activity against Salmonella enterica subsp. enterica serovar Typhi assessed as growth inhibition at 50 ug/ml by cup-plate method (reference value: 8 to 10 mm); assay type: functional; conditions: read-out: DIZ
[19] = Inhibition of beta lactamase assessed as time for decolorization of iodine (reference value: 79.5 secs)
[20] = system: Feline infectious peritonitis virus; assay: Antiviral activity against Feline Infectious peritonitis virus infected cat CRFK cells assessed as reduction of virus-induced cytopathic effect after 3 days by colorimetric formazan-based MTS assay; assay type: functional, organism-based; conditions: Alphacoronavirus 1, CRFK, 72 h; summary of the method: as §2
[21] = system: Mammalian orthoreovirus 1; assay: Antiviral activity against Mammalian orthoreovirus 1 infected African green monkey Vero cells assessed as reduction of virus-induced cytopathic effect after 3 days by colorimetric formazan-based MTS assay; assay type: functional, organism-based; conditions: Mammalian orthoreovirus 1, Vero, 72 h; summary of the method: as §1
[22] = system: L1210; assay: Cytotoxicity against Mus musculus (mouse) L1210 cells assessed as growth inhibition after 48 hr by coulter counter analysis; assay type: functional, cell-based; conditions: L1210, 48 h; summary of the method: as §5
[23] = system: Influenza A virus H3N2; assay: Antiviral activity against Influenza A virus H3N2 infected MDCK cells assessed as reduction of virus-induced cytopathic effect after 3 days by colorimetric formazan-based MTS assay; assay type: functional, organism-based; conditions: 72 h; summary of the method: as §2
[24] = system: Bacillus subtilis; assay: Antibacterial activity against Bacillus subtilis assessed as growth inhibition at 50 ug/ml by cup-plate method (reference value: 8 to 10 mm); assay type: functional; conditions: read-out: DIZ
[25] = system: Human alphaherpesvirus 2; assay: Antiviral activity against Human herpesvirus 2 strain G infected human HEL cells assessed as reduction of virus-induced cytopathic effect after 3 days by colorimetric formazan-based MTS assay; assay type: functional, organism-based; conditions: Human alphaherpesvirus 2, strain G, 72 h; summary of the method: as §2
[26] = system: Coxsackievirus B4; assay: Antiviral activity against Human coxsackievirus B4 infected human HeLa cells assessed as reduction of virus-induced cytopathic effect after 3 days by colorimetric formazan-based MTS assay; assay type: functional, organism-based; conditions: Enterovirus B, 72 h; summary of the method: as §2
[27] = system: Felid alphaherpesvirus 1; assay: Antiviral activity against Felid herpesvirus 1 infected cat CRFK cells assessed as reduction of virus-induced cytopathic effect after 3 days by colorimetric formazan-based MTS assay; assay type: functional, organism-based; conditions: Felid alphaherpesvirus 1, CRFK, 72 h; summary of the method: as §1
[28] = Inhibition of beta lactamase assessed as increase in time taken for iodine decolorization relative to control; parameters: concentration or dose not given beside the values; conditions: concentration not given here
[29] = system: Vaccinia virus; assay: Antiviral activity against Vaccinia virus infected human HEL cells assessed as reduction of virus-induced cytopathic effect after 3 days by colorimetric formazan-based MTS assay; assay type: functional, organism-based; conditions: Orthopoxvirus vaccinia, 72 h; summary of the method: as §2
[30] = (§6) Cytotoxicity against MDCK cells assessed as change in cellular morphology; assay type: cell-based, Canis lupus familiaris; conditions: dog, MDCK cells; summary of the method: as §4
[31] = system: MDCK; assay: as §6; assay type: cell-based, Canis lupus familiaris; conditions: dog, mdck; summary of the method: as §4
[32] = system: Candida albicans; assay: Antifungal activity against Candida albicans assessed as growth inhibition at 50 ug/ml by cup-plate method (reference value: 8 to 10 mm); assay type: functional; conditions: read-out: DIZ
[33] = system: Proteus vulgaris; assay: Antibacterial activity against Proteus vulgaris assessed as growth inhibition at 50 ug/ml by cup-plate method (reference value: 8 to 10 mm); assay type: functional; conditions: read-out: DIZ
[34] = system: Respirovirus muris; assay: Antiviral activity against Sendai virus infected African green monkey Vero cells assessed as reduction of virus-induced cytopathic effect after 3 days by colorimetric formazan-based MTS assay; assay type: functional, organism-based; conditions: 72 h
[35] = system: Aspergillus niger; assay: Antifungal activity against Aspergillus niger assessed as growth inhibition at 50 ug/ml by cup-plate method (reference value: 8 to 10 mm); assay type: functional; conditions: read-out: DIZ
[36] = system: Escherichia coli; assay: Antibacterial activity against Escherichia coli assessed as growth inhibition at 50 ug/ml by cup-plate method (reference value: 8 to 10 mm); assay type: functional; conditions: read-out: DIZ
[37] = system: Influenza B virus; assay: Antiviral activity against Influenza B virus infected in MDCK cells assessed as reduction of virus-induced cytopathic effect after 3 days by colorimetric formazan-based MTS assay; assay type: functional, organism-based; conditions: 72 h; summary of the method: as §2

Compound: CCN(CC)CN1C(=O)/C(=N/NC(=S)Nc2ccccc2)c2cc(Cl)ccc21
- pEC50 [1]: < 4.70
- pEC50 [2]: < 4.70
- zone of inhibition at 50 µg/mL [3]: 11 mm
- pEC50 [4]: < 6.10
- pEC50 [5]: < 4.70
- zone of inhibition at 50 µg/mL [6]: 11 mm
- pEC50 [7]: < 4.70
- MCC [8]: ≥ 20 µM
- CC50 [9]: 13.5 µM
- pEC50 [10]: < 4.70
- pEC50 [11]: < 4.70
- pIC50 [12]: 4.40
- MCC [13]: 100 µM
- CC50 [14]: 6.9 µM
- pEC50 [15]: < 4.70
- pEC50 [16]: < 4.70
- MCC [17]: 100 µM
- zone of inhibition at 50 µg/mL [18]: 11 mm
- TIME [19]: 0.0434 h
- pEC50 [20]: < 5.40
- pEC50 [21]: < 4.70
- pIC50 [22]: 4.31
- pEC50 [23]: < 6.10
- zone of inhibition at 50 µg/mL [24]: 11 mm
- pEC50 [25]: < 4.70
- pEC50 [26]: < 4.70
- pEC50 [27]: < 5.40
- inhibition [28]: 49.2%
- pEC50 [29]: < 4.70
- MCC [30]: ≥ 800 nM
- CC50 [31]: 3 µM
- zone of inhibition at 50 µg/mL [32]: 21 mm
- zone of inhibition at 50 µg/mL [33]: 21 mm
- pEC50 [34]: < 4.70
- zone of inhibition at 50 µg/mL [35]: 11 mm
- zone of inhibition at 50 µg/mL [36]: 11 mm
- pEC50 [37]: < 6.10

Compound: CCN(CC)CN1C(=O)/C(=N/NC(=S)Nc2ccc(Cl)cc2)c2cc(Cl)ccc21
- pEC50 [1]: < 4.70
- pEC50 [2]: < 4.70
- zone of inhibition at 50 µg/mL [3]: 11 mm
- pEC50 [4]: < 6.10
- pEC50 [5]: < 4.70
- zone of inhibition at 50 µg/mL [6]: 21 mm
- pEC50 [7]: < 4.70
- MCC [8]: 100 µM
- CC50 [9]: 9.4 µM
- pEC50 [10]: < 4.70
- pEC50 [11]: < 4.70
- pIC50 [12]: < 3.90
- MCC [13]: 100 µM
- CC50 [14]: 9.1 µM
- pEC50 [15]: < 4.70
- pEC50 [16]: < 4.70
- MCC [17]: 100 µM
- zone of inhibition at 50 µg/mL [18]: 21 mm
- TIME [19]: 0.0395 h
- pEC50 [20]: < 5.40
- pEC50 [21]: < 4.70
- pIC50 [22]: < 3.90
- pEC50 [23]: < 6.10
- zone of inhibition at 50 µg/mL [24]: 21 mm
- pEC50 [25]: < 4.70
- pEC50 [26]: < 4.70
- pEC50 [27]: < 5.40
- inhibition [28]: 44.2%
- pEC50 [29]: < 4.70
- MCC [30]: ≥ 800 nM
- CC50 [31]: 2.4 µM
- zone of inhibition at 50 µg/mL [32]: 21 mm
- zone of inhibition at 50 µg/mL [33]: 21 mm
- pEC50 [34]: < 4.70
- zone of inhibition at 50 µg/mL [35]: 21 mm
- zone of inhibition at 50 µg/mL [36]: 21 mm
- pEC50 [37]: < 6.10
